This is a sample that favours compounds with a hit; in the whole collection about 3.7% have one here.
SR-BI HDL uptake: blocks mouse SR-BI lipid uptake from DiI-HDL; AID 488896; hit rate 0.96% among 320,000; inhibition, % at 12.5 µM; ldlA[mSR-BI] CHO cells, DiI-HDL uptake fluorescence, 3 h;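 active means mean replicate inhibition of at least 70% and a set share of replicates each scoring 70 or more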;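 further: 0% = median of neutral control wells and 100% = median of positive control wells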
JMJD2C inh: blocks human GASC-1 demethylase activity. Q9H3R0. GST-JMJD2C(1-420) H3K9me3 demethylation, DELFIA europium. inhibition, % at 2.35 µM. hit rate 0.069% among 330,000;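 active means more than half of a compound's replicate wells show inhibition beyond 50%, single wells judged on their own value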;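 further: signal counts dimethyl H3K9 product captured on neutravidin plate; 0% = median of DMSO wells and 100% = 0.3 times that DMSO median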
AHR activator: human AHR activation. P35869. hit rate 2.5% among 320,000. AID 2796. AHR-responsive luciferase reporter cells, luminescence. activation, % at 5 µM; in the data active means activation above about 47%;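 further: 0% = vehicle wells and 100% = reference agonist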
Target sequence (P35869 whole entry, looked up): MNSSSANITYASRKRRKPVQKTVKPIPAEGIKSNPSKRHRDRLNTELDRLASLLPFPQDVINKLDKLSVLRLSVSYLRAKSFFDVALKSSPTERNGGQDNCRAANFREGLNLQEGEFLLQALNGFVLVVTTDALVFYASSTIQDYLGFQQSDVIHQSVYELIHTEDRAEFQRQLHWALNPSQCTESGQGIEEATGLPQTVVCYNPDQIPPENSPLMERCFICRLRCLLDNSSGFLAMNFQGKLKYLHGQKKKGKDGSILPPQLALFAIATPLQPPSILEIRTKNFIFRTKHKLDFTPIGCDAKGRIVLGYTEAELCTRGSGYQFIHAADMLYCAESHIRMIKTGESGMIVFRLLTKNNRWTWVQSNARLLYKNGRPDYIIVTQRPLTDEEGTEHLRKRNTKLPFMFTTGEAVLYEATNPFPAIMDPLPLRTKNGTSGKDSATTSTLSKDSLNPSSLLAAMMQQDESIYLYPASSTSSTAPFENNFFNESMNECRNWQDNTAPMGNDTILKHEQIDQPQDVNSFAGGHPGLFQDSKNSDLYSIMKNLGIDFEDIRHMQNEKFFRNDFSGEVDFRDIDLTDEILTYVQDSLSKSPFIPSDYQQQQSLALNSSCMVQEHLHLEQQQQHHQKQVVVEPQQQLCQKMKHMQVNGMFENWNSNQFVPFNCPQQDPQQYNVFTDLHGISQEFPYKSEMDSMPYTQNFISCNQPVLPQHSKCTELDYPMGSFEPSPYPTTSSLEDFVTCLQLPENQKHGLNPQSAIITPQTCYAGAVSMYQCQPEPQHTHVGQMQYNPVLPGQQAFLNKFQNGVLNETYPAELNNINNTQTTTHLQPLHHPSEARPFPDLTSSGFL
SR-BI uptake up: enhances SR-BI lipid uptake from DiI-HDL | hit rate 0.096% among 320,000 | CHO ldlA[mSR-BI] cells, DiI-HDL uptake fluorescence, 3 h; 100 = double the neutral-control signal | AID 504775 | activation, % at 12.5 µM;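 active means mean replicate activation of at least 60% and every replicate at or above 60%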;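 further: 0% = median plate neutral-control signal and 100% = twice that signal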
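Test system: SR-BI-overexpressing, LDLR-lacking CHO cells; Medium: Ham's F12 with 0.5% BSA, HEPES 25 mM, pH 7.4; Schedule: 3 h, 37 °C; Technique: bottom-read fluorescence, 550/595 nm.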
GAA850 FXN act: frataxin GAA850 promoter activation. HEK293 lucGAA850 FXN promoter luciferase reporter, 24 h; percent of 10 µM SAHA response. activation, % at 6 µM. hit rate 0.56% among 360,000. AID 540364;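 active means activation above the average of all compounds screened plus 3 SD, cutoff fixed separately per campaign, cut at about 7.5% in these data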;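 further: 0% = DMSO wells and 100% = 10 µM SAHA wells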
An asterisk follows results filed as active; . = no result shown.

SMILES	SR-BI HDL uptake	JMJD2C inh	AHR activator	SR-BI uptake up	GAA850 FXN act
Cc1nnsc1C(=O)Nc1ccccc1	-7.7	-33.5	0.8	7.7	3.7
O=C(NC(c1ccc(Cl)cc1)c1cnccn1)C1CCN(CCCc2ccccc2)CC1 (stereo not drawn)	.	.	.	.	2.7
Cc1ccc2[nH]c(=O)c3cc(C(=O)N4CCN(C(=O)c5ccco5)CC4)sc3c2c1	-0.7	0.4	78.2*	0.7	1.3
COCCn1nnnc1C(c1cc2cc(C)ccc2[nH]c1=O)N1CCc2ccccc21 (stereo not drawn)	-13.3	-16.3	64.5*	13.3	1.4
O=C(/C=C/c1ccc(OCc2ccccc2)c(OCc2ccccc2)c1)c1cccnc1	83.7*	1.3	12.0	-83.7	1.7
Cn1c(N)c(C(=O)COC(=O)c2ccc(S(=O)(=O)N3CCCCC3)cc2)c(=O)n(C)c1=O	.	-15.5	1.4	.	.
CCOc1ccccc1C(=O)Nc1cccc2cccnc12	28.0	-13.2	74.4*	-28.0	1.7
CCOC(=O)c1c(C)[nH]c(C(=O)N/N=C/c2cccc(OC)c2)c1C	-1.0	-7.6	21.6	1.0	-2.2
Cc1nc(NC(=O)COc2ccccc2)sc1C(=O)Nc1ccccc1	14.4	-2.4	66.0*	-14.4	-1.4
COc1cccc(-c2nnc(-c3ccc(C)o3)o2)c1	-9.6	-4.1	-0.6	9.6	2.3
O=C(NCCc1ccccc1F)C1CC(=O)N(c2cccc(C(F)(F)F)c2)C1 (stereo not drawn)	-10.2	.	.	10.2	-0.3
COc1cc2c(cc1OC)CN(c1ccc(F)cc1[N+](=O)[O-])CC2	40.6	-2.1	59.1*	-40.6	6.1
O=C(NC1=C(Nc2ccc(Cl)cc2)C(=O)c2ccccc2C1=O)c1ccccc1	-7.9	3.6	69.2*	7.9	-4.5
O=C(Cc1cccs1)Nc1nc2c(ccc3ccccc32)s1	67.7	-16.1	60.5*	-67.7	-0.3
Cc1ccc(-c2csc3ncnc(Nc4ccc(N5CCOCC5)cc4)c23)cc1	56.6	-3.3	78.1*	-56.6	6.8
CN1CCN(C(=O)/C(=C\c2cccs2)NC(=O)c2ccco2)CC1	.	-7.0	2.8	.	1.4
CCn1cc(C(=O)N2CCn3c(nc4ccccc43)C2)c(=O)c2ccc(C)nc21	.	-1.4	0.3	.	15.8*
NNc1nc2c(Cl)ccc(Cl)c2s1	0.4	2.0	55.7*	-0.4	2.6
CN1CCN(C2=Nc3cc(Cl)ccc3Nc3ccccc32)CC1	27.8	-12.8	4.8	-27.8	0.6
CCN(CC)CCCNC(=O)CSc1nc(-c2ccc(F)cc2)cc(C(F)(F)F)n1	85.7*	-2.4	-0.2	-85.7	2.2
Cc1ccc2[nH]c(=O)c(COC(=O)c3cccs3)cc2c1	-15.4	-5.3	1.3	15.4	0.8
CCc1onc(C)c1C(=O)Nc1ccc2c(c1)OCO2	14.9	3.8	58.1*	-14.9	-1.1
COc1ccc(CNC(=O)c2cnccn2)cc1	-18.3	-1.2	1.4	18.3	1.0
Cc1ccc(C(=O)N2CCN(c3ccc(NC(=O)c4cc(C)cc(C)c4)cc3)CC2)cc1	30.0	126.8	.	-30.1	-2.7
COc1cc(OC)cc(-c2cc(N)n(S(=O)(=O)c3cccc4nsnc34)n2)c1	.	1.5	54.6*	.	2.2
SMILES	SR-BI HDL uptake	JMJD2C inh	AHR activator	SR-BI uptake up	GAA850 FXN act
CCCC(=O)Nc1cccc(Oc2nc(C)cc(C)c2C#N)c1	50.8	9.5	58.4*	-50.8	1.1
O=C(N/N=C/c1ccccc1OCc1ccccc1)c1cccs1	75.6*	4.5	33.5	-75.6	5.5
Cc1ccc(-c2cc(-c3ccc(F)cc3)n[nH]2)c(O)c1	17.3	-9.0	.	-17.3	7.5
O=C1Nc2ccccc2/C1=C/c1cccnc1	-20.7	-13.5	12.8	20.7	0.6
COc1ccc(-c2cn(-c3ccc(C)c(C)c3)c(=S)[nH]2)cc1OC	20.1	4.5	21.6	-20.1	0.2
CC1=NN(C(N)=S)C(=O)C1N=Nc1ccccc1Cl (stereo not drawn)	-10.5	4.4	3.4	10.5	2.8
O=C(C1CCCC1)N1CCN(S(=O)(=O)c2cccc(Cl)c2Cl)CC1	6.3	22.1	4.1	-6.3	0.8
COc1ccc(C(=O)C=CNNC(=O)c2ccc(Cl)cc2)cc1	95.5*	-0.6	11.8	-95.5	1.1
O=C(CSc1nnc(SCc2cccc3ccccc23)s1)N/N=C/c1c[nH]c2ccccc12	-16.9	0.4	47.0*	16.9	4.6
CC(C)(C)c1ccc(OCc2ccc(C(=O)N/N=C3\CC4CC=CC34)cc2)cc1 (stereo not drawn)	78.7*	1.3	7.3	-78.7	-2.5
CN1CCN(C2=C(NS(=O)(=O)c3cccs3)C(=O)c3ccccc3C2=O)CC1	14.5	-5.4	-3.0	-14.5	0.7
Cn1c(C(=O)c2ccncc2)cc2ccccc21	4.6	5.0	7.8	-4.6	3.4
O=C1c2ccccc2S(=O)(=O)N1CC1CC(c2ccccc2)=NO1 (stereo not drawn)	-12.4	-1.6	4.4	12.4	5.3
O=[N+]([O-])c1cc2c(cc1CN1CCN(CCOCCO)CC1)OCO2	-17.1	5.9	0.1	17.1	1.8
NNC(=O)c1oc2nc(-c3ccccc3)cc(-c3ccccc3)c2c1N	98.0*	-0.4	30.0	-98.0	-0.5
COc1ccccc1C(=O)Nc1cc2cc(Br)ccc2oc1=O	99.8*	-2.9	23.4	-15.0	0.8
O=C(Nc1cccc(C(=O)O)c1)/C(=C\c1ccc2c(c1)OCO2)NC(=O)c1ccccc1Br	.	.	.	.	2.5
NC(=S)NN=C1CCC2(CCCCC2)CC1	84.9*	.	.	-84.9	0.3
O=C(NC1CC2CCC1C2)C1COc2ccccc2O1 (stereo not drawn)	3.6	67.6*	5.5	-3.6	4.1
Cc1cc(C(=O)N/N=C/c2ccc3c(c2)OCO3)c(C)o1	2.3	5.0	72.4*	-2.3	2.4
Cc1cccc(C(=O)Nc2cccc(NC(=O)c3ccccc3)c2)c1	45.0	15.5	20.3	-45.0	2.4
Cc1cc(C)c(O)c(CN(C)Cc2cc(Cl)cc(Cl)c2O)c1	112.2*	.	.	-112.2	1.3
COc1ccc(/C=C/C(=O)NCC(=O)N/N=C/c2cc(Br)ccc2OC)cc1	78.4*	-14.1	7.1	-78.4	-3.5
CCOC(=O)c1c(NCCN(C)C)c2ccccc2[nH]c1=O	.	-7.8	1.6	.	-1.1
COc1cc(N=Nc2ccccc2C(=O)O)ccc1O	6.5	-1.8	2.8	-6.5	-0.2
CCc1ccc(-c2csc3ncn(CC(=O)N4CCOCC4)c(=O)c23)cc1	21.7	6.2	-1.0	-21.7	-0.4

Compound activity: PubChem BioAssay, several laboratories
